Test results from ChEMBL document CHEMBL4130456 (ACS Med Chem Lett, 2017).
In brackets after ≈: the same amount, converted by molar mass.

Assays:
[1] = Inhibition of PI3Kdelta in 50% rat blood assessed as reduction in anti-IgM stimulated CD86 expression pretreated for 1 hr followed by anti-IgM stimulation after 24 hrs by flow cytometric analysis
Method in brief: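 Rat 50% whole blood; B cells stimulated with anti-IgM/IL-4; readouts pAKT or CD86.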

[2] = biological target: T1, Phosphatidylinositol 4,5-bisphosphate 3-kinase catalytic subunit beta isoform (Homo sapiens, UniProt P42338); assay: Inhibition of recombinant human myristoylated PI3Kbeta catalytic domain expressed in Rat1 cells assessed as reduction in Akt phosphorylation at […] residue after 1 hr by alpha screen Surefire assay; type: cell-based
T1 sequence (P42338 whole entry, the tested form may be a part, canonical isoform): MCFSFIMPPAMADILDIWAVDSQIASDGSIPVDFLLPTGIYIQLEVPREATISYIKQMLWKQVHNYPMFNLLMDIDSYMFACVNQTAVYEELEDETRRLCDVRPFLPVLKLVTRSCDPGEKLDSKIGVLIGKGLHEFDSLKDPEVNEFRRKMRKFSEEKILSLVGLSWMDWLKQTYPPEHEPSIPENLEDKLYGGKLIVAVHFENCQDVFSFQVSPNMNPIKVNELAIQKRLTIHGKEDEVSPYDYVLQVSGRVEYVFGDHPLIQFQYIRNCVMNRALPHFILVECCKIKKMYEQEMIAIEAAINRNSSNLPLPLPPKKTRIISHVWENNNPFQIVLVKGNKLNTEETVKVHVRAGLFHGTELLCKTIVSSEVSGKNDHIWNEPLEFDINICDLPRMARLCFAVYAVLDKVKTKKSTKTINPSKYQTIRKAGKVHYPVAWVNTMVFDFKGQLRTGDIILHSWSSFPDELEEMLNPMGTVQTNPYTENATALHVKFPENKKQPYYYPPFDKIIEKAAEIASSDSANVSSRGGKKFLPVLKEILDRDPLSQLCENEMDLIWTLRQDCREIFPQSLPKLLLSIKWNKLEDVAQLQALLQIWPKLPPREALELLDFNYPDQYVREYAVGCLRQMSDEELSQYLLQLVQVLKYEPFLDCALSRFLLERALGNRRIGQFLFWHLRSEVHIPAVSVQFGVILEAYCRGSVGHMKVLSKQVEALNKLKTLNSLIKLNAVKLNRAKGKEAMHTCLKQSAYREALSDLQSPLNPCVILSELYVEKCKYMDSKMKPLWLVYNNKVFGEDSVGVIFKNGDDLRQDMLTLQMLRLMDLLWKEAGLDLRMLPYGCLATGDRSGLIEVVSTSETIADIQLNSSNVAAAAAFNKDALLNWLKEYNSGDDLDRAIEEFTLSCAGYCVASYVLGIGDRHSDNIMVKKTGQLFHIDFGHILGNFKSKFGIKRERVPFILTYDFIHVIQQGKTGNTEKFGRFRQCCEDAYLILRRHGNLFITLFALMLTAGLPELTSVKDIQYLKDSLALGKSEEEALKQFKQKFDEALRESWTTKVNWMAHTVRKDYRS

[3] = Equilibrium solubility of the compound at pH 6.8 by LC-MS/MS analysis; type: physicochemical; details: buffer
Method in brief: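 High-throughput equilibrium solubility at pH 6.8, reported in mM.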

[4] = Lipophilicity, log P of the compound by artificial membrane based assay; type: physicochemical
[5] = biological target: T1, Phosphatidylinositol 4,5-bisphosphate 3-kinase catalytic subunit beta isoform; assay: Inhibition of recombinant PI3Kbeta (unknown origin) using phosphatidyl inositol/n-Octyl-glucoside as substrate measured after 60 mins by KinaseGlo assay
[6] = biological target: T2, Phosphatidylinositol 4,5-bisphosphate 3-kinase catalytic subunit delta isoform (Mus musculus, UniProt O35904); assay: Inhibition of PI3Kdelta in Balb/c mouse splenocytes assessed as reduction in anti-IgM stimulated CD86 expression pretreated for 1 hr followed by anti-IgM stimulation after 24 hrs by flow cytometric analysis; type: cell-based
T2 sequence (O35904 whole entry): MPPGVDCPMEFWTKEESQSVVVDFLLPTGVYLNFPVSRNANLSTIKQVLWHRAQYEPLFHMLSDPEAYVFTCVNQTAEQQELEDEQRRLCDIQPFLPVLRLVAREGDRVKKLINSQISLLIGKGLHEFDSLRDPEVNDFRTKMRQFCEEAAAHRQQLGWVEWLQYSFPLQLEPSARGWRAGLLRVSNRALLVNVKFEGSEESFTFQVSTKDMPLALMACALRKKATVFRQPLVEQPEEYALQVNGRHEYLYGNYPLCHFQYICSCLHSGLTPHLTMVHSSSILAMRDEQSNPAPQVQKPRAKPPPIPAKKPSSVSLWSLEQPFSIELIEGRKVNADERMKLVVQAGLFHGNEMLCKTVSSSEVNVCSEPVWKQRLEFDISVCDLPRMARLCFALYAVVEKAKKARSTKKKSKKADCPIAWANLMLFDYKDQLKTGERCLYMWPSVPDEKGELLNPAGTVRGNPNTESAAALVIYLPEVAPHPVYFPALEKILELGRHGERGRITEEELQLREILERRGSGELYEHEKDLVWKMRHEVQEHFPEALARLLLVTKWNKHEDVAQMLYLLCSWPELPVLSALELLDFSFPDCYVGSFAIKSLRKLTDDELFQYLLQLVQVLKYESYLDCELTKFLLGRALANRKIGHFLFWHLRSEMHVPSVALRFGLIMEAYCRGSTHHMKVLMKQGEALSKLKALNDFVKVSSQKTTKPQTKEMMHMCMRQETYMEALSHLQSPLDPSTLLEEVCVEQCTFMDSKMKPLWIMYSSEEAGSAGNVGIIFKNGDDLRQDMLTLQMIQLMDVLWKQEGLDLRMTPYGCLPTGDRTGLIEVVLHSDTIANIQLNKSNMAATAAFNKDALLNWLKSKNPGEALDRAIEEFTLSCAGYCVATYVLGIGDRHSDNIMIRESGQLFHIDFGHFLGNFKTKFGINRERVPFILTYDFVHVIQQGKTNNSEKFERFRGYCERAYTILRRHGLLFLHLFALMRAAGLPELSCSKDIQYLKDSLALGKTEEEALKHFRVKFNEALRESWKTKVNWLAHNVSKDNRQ

[7] = biological target: T3, Phosphatidylinositol 4,5-bisphosphate 3-kinase catalytic subunit alpha isoform (Homo sapiens, UniProt P42336); assay: Inhibition of recombinant human myristoylated PI3Kalpha catalytic domain expressed in Rat1 cells assessed as reduction in Akt phosphorylation at […] residue after 1 hr by alpha screen Surefire assay; type: cell-based
T3 sequence (P42336 whole entry, the tested form may be a part, canonical isoform): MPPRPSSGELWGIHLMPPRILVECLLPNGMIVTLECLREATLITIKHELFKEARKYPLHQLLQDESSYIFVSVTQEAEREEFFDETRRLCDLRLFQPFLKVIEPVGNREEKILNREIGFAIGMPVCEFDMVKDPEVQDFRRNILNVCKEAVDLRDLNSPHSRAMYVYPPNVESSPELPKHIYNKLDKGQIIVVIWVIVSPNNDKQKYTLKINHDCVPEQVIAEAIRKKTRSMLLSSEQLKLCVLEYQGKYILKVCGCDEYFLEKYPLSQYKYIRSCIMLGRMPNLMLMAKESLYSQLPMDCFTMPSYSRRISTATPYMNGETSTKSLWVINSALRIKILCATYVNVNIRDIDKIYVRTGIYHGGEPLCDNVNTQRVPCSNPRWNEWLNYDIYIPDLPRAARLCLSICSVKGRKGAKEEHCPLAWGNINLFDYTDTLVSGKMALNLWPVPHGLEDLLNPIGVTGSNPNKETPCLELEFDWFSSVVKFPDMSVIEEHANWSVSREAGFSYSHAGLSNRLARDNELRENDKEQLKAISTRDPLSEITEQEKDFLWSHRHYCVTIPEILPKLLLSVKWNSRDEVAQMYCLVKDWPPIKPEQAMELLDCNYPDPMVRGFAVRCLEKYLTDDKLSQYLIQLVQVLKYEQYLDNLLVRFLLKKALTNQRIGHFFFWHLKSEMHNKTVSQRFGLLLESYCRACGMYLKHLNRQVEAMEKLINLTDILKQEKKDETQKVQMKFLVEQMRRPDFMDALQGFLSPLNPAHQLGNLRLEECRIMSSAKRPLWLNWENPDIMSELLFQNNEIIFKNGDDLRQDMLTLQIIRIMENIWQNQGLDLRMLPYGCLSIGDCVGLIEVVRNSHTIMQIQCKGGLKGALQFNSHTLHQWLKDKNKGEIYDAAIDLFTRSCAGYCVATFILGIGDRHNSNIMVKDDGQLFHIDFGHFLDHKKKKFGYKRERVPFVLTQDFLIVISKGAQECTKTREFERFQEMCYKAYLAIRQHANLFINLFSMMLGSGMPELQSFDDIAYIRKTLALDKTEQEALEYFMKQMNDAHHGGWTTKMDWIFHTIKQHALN

[8] = biological target: Phosphatidylinositol 4,5-bisphosphate 3-kinase catalytic subunit gamma isoform (Homo sapiens, UniProt P48736); assay: Inhibition of PI3Kgamma (unknown origin) using phosphatidyl inositol as substrate measured after 30 mins by Alexa Fluor647-labelled ADP tracer based TR-FRET assay
Chain of Phosphatidylinositol 4,5-bisphosphate 3-kinase catalytic subunit gamma isoform (P48736 whole entry, canonical isoform): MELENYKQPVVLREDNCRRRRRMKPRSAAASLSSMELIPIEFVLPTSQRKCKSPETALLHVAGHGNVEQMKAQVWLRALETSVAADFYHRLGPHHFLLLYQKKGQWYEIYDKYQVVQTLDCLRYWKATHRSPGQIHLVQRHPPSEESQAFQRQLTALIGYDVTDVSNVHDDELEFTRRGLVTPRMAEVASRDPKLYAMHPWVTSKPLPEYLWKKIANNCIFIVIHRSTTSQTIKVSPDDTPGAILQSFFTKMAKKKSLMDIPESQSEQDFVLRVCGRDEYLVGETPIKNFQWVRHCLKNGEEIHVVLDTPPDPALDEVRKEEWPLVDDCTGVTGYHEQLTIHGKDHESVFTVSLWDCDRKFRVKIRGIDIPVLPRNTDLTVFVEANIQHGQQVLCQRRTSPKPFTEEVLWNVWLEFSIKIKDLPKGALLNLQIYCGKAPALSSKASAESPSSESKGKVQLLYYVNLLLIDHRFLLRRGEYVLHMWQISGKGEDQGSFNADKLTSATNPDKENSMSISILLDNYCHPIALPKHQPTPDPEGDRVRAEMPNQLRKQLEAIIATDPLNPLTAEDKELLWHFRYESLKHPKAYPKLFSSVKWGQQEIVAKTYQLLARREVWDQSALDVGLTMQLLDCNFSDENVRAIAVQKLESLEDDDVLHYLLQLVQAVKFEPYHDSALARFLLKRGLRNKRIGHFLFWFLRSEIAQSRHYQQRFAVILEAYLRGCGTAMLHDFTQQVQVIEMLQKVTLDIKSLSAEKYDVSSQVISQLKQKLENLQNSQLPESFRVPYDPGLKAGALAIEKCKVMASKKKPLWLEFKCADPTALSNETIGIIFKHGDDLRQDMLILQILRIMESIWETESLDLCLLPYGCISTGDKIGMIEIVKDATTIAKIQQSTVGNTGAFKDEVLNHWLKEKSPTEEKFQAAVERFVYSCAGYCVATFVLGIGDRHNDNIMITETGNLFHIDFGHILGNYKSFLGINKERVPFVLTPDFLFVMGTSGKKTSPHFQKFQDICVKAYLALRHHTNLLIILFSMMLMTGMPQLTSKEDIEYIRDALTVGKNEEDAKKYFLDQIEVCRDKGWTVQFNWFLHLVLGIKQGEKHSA

[9] = Intrinsic clearance in rat liver microsomes assessed per mg protein; type: ADME, microsome; details: read-out: CLH
[10] = biological target: T4, Phosphatidylinositol 4,5-bisphosphate 3-kinase catalytic subunit delta isoform (Homo sapiens, UniProt O00329); assay: Inhibition of recombinant human myristoylated PI3Kdelta catalytic domain expressed in Rat1 cells assessed as reduction in Akt phosphorylation at […] residue after 1 hr by alpha screen Surefire assay; type: cell-based
T4 sequence (O00329 whole entry): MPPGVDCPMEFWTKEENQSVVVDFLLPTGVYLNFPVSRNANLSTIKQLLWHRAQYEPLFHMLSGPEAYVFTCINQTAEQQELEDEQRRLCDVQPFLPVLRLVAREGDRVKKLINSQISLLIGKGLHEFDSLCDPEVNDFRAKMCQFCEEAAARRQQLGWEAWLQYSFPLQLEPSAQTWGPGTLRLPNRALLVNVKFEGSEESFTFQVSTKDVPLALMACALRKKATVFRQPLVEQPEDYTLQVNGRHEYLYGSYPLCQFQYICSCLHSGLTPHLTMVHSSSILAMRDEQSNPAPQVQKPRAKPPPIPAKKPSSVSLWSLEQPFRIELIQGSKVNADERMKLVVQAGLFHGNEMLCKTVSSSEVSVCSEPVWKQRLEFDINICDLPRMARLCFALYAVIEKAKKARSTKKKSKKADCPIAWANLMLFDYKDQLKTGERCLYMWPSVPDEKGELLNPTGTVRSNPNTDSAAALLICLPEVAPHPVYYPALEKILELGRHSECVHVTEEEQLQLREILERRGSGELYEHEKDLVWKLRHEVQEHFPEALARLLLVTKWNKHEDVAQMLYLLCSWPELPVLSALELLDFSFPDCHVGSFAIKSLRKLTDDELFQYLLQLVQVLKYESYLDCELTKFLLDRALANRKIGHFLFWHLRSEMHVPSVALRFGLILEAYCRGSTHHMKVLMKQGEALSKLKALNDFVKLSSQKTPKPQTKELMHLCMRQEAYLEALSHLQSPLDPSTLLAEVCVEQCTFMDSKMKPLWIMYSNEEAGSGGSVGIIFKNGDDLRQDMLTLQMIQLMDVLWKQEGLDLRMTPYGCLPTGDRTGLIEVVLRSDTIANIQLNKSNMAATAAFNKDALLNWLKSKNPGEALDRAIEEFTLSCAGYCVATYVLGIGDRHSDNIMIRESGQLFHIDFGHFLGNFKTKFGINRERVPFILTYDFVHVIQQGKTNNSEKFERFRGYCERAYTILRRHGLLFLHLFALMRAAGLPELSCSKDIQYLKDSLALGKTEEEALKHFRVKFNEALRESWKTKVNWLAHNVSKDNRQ

[11] = biological target: T4, Phosphatidylinositol 4,5-bisphosphate 3-kinase catalytic subunit delta isoform; assay: Inhibition of PI3Kdelta (unknown origin) using phosphatidyl inositol as substrate measured after 60 mins by Alexa Fluor647-labelled ADP tracer based TR-FRET assay
[12] = biological target: T3, Phosphatidylinositol 4,5-bisphosphate 3-kinase catalytic subunit alpha isoform; assay: Inhibition of recombinant PI3Kalpha (unknown origin) using phosphatidyl inositol/n-Octyl-glucoside as substrate measured after 30 mins by KinaseGlo assay

Row | SMILES | IC50 [1] [µM] | IC50 [2] [µM] | solubility thermodynamic [3] [µM] | logP [4] | IC50 [5] [µM] | IC50 [6] [µM] | IC50 [7] [µM] | IC50 [8] [µM] | microsomal CLint [9] [µL/min/mg] | IC50 [10] [µM] | IC50 [11] [µM] | IC50 [12] [µM]
1 | CCC(=O)N1CC[C@H](Nc2ncnc3c2CN(c2cnc(OC)c(C)c2)CC3)C1 | 0.073 | 7.91 | > 1000 | 2.8 | 0.951 | 0.087 | 7.41 |  |  |  |  | 
2 | CCC(=O)N1CC[C@H](Oc2ncnc3c2CN(c2ccc(OC)nc2)CC3)C1 |  | > 10 | > 1000 | 2.2 | 8.94 |  | > 10 | > 9.1 | 35 | 5.39 | 0.132 | 6.66
3 | COc1ccc(N2CCc3ncnc(-c4cccc(OC5CCN(C(C)=O)CC5)c4)c3C2)cn1 |  | > 10 | > 1000 | 2.2 | 8.94 |  | 9.03 | > 9.1 | 197 | 0.374 | 0.083 | 2.02
4 | COc1ncc(N2CCc3ncnc(N[C@H]4CCN(C(=O)C5CCOCC5)C4)c3C2)cc1C | 0.074 | 9.87 | > 1000 | 2.6 | 2.02 | 0.091 |  | 3.29 | 22 | 0.358 | 0.03 | 
5 | COc1ccc(N2CCc3ncnc(-c4cccc(C(=O)N5CCN(C(C)=O)CC5)c4)c3C2)cn1 |  | > 10 | > 1000 | 0.7 | > 9.1 |  | > 10 | > 9.1 | 91 | 2.63 | 0.065 | 6.94

Compounds with a lower IC50 [2], results first:

Row | IC50 [1] [µM] | IC50 [2] [µM] | solubility thermodynamic [3] [µM] | logP [4] | IC50 [5] [µM] | IC50 [6] [µM] | IC50 [7] [µM] | IC50 [8] [µM] | microsomal CLint [9] [µL/min/mg] | IC50 [10] [µM] | IC50 [11] [µM] | IC50 [12] [µM] | SMILES
6 | 0.092 | 6.79 | > 1000 | 1.7 | 4.15 | 0.098 |  | 6.6 | 60 | 0.143 | 0.076 |  | COc1ncc(N2CCc3ncnc(O[C@H]4CCN(C(=O)C5CCOCC5)C4)c3C2)cc1C
7 | 0.016 | 3.99 | 240 (≈ 122 µg/mL) | 2.9 | 0.3 | 0.015 | 2.15 | 1.06 | 41 |  | 0.004 | 0.044 | COc1ncc(N2CCc3ncnc(N[C@H]4CCN(C(=O)C5CCOCC5)C4)c3C2)cc1C(F)(F)F
8 | 0.058 | 3.58 | 270 (≈ 137 µg/mL) | 2.2 | 1.33 | 0.084 | 3.55 | > 9.1 | 149 | 0.037 | 0.028 |  | COc1ncc(N2CCc3ncnc(O[C@H]4CCN(C(=O)C5CCOCC5)C4)c3C2)cc1C(F)(F)F
9 |  | 3.11 | 80 (≈ 36.1 µg/mL) | 3.1 | 1.71 |  | 2.6 | > 9.1 | 160 | 0.131 | 0.027 |  | CCC(=O)N1CC[C@H](Oc2ncnc3c2CN(c2cnc(OC)c(C(F)(F)F)c2)CC3)C1
